Source: ChEMBL document CHEMBL1132632, “Conformational and quantitative structure-activity relationship study of cytotoxic 2-arylidenebenzocycloalkanones” (J Med Chem, 1999)

Key:
MOLT-4 [1] = experiment: Average potency against Molt4/C8cells; format: functional, Homo sapiens
MOLT-4 [2] = experiment: Inhibitory activity was tested against Molt4/C8 cells; format: functional, cell-based; conditions: Homo sapiens
CCRF-CEM [3] = experiment: Average potency against CEM cells; format: functional, Homo sapiens
L1210 [4] = experiment: Inhibitory activity was tested against L1210 cells; format: functional, cell-based; conditions: Mus musculus
Tumor Cell line = experiment: Tested against human tumor cell lines, mean graph mid point values(MG MID) are determined.; format: functional
Procedure, shortened: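 Panel of about 55 human tumor cell lines from nine cancer types: leukemia, melanoma, non-small-cell lung, colon, CNS, ovarian, renal, prostate and breast. Compounds were tested from 10⁻⁴ to 10⁻⁸ M, and the 50% growth-inhibitory concentration was found for each line.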

P388 [5] = experiment: Inhibitory activity was tested against P388 cells; format: functional, cell-based; conditions: Mus musculus
P388 [6] = experiment: Average potency against P388 cells; format: functional, Mus musculus
CCRF-CEM [7] = experiment: Inhibitory activity was tested against CEM cells; format: functional, cell-based; conditions: Homo sapiens
L1210 [8] = experiment: Average potency against L1210 cells; format: functional, Mus musculus

Row | IC50 (MOLT-4 [2]) [µM] | IC50 (L1210 [4]) [µM] | IC50 (P388 [5]) [µM] | IC50 (CCRF-CEM [7]) [µM] | Compound | AP (MOLT-4 [1]) [µM] | AP (CCRF-CEM [3]) [µM] | MG MID (Tumor Cell line) [µM] | AP (P388 [6]) [µM] | AP (L1210 [8]) [µM]
1 | 170 | 283 | > 50 | 128 | COc1cccc(/C=C2\CCCCCC2=O)c1 | 186 | 136 | 85.1 | 34.5 | 227
2 | 41.8 | 118 | 16.8 | 9.19 | O=C1/C(=C/c2cccc(Cl)c2)CCc2ccccc21 | 158 | 115 | – | 20.9 | 135
3 | > 500 | 161 | 17.7 | 460 | Cc1ccc(/C=C2\CCc3ccccc3C2=O)cc1 | 158 | 115 | – | 20.9 | 135
4 | 215 | 261 | > 50 | 110 | O=C1CCCCC/C1=C\c1ccccc1 | 186 | 136 | 91.2 | 34.5 | 227
5 | > 500 | 256 | > 50 | 222 | O=C1/C(=C/c2cccc([N+](=O)[O-])c2)Cc2ccccc21 | 267 | 155 | 91.2 | 42.9 | 127
6 | > 500 | 69.1 | 20.9 | 48.2 | O=C1/C(=C/c2ccc(Cl)cc2)CCc2ccccc21 | 158 | 115 | – | 20.9 | 135
7 | 250 | 291 | > 50 | 198 | O=C1CCCCC/C1=C\c1ccc(F)cc1 | 186 | 136 | 83.2 | 34.5 | 227
8 | 250 | 306 | > 50 | 194 | COc1ccc(/C=C2\CCCCCC2=O)cc1 | 186 | 136 | 100 | 34.5 | 227
9 | 482 | 382 | > 50 | 224 | O=C1CCCCC/C1=C\c1cccc(F)c1 | 186 | 136 | 67.6 | 34.5 | 227
10 | 2.11 | 17.5 | 5.3 | 1.65 | CN(C)c1ccc(/C=C2\CCc3ccccc3C2=O)cc1 | 158 | 115 | – | 20.9 | 135
11 | 50.9 | 41.2 | 26.3 | 31.8 | O=C1/C(=C/c2cccc(Cl)c2)Cc2ccccc21 | 267 | 155 | – | 42.9 | 127
12 | > 500 | 54.1 | > 50 | 284 | O=C1/C(=C/c2ccc(Cl)cc2)Cc2ccccc21 | 267 | 155 | – | 42.9 | 127
13 | 54.7 | 50.9 | 18.6 | 17.1 | O=C1/C(=C/c2ccc(Br)cc2)CCCc2ccccc21 | 66 | 47 | – | 11.2 | 85.2
14 | 42.3 | 112 | > 50 | 41.3 | O=C1/C(=C/c2ccccc2)Cc2ccccc21 | 267 | 155 | – | 42.9 | 127
15 | > 500 | 217 | > 50 | > 500 | COc1cccc(/C=C2\Cc3ccccc3C2=O)c1 | 267 | 155 | – | 42.9 | 127
16 | 8.01 | 254 | 12 | 5.3 | O=C1/C(=C/c2cccc([N+](=O)[O-])c2)CCc2ccccc21 | 158 | 115 | – | 20.9 | 135
17 | > 500 | 64.8 | > 50 | 299 | O=C1/C(=C/c2ccc(Br)cc2)Cc2ccccc21 | 267 | 155 | – | 42.9 | 127
18 | 9.41 | 44 | 22.1 | 8.84 | COc1ccc(/C=C2\CCc3ccccc3C2=O)cc1 | 158 | 115 | – | 20.9 | 135
19 | 12.1 | 60.7 | 17.6 | 8.78 | COc1cccc(/C=C2\CCc3ccccc3C2=O)c1 | 158 | 115 | – | 20.9 | 135

Row | IC50 (MOLT-4 [2]) [µM] | IC50 (L1210 [4]) [µM] | IC50 (P388 [5]) [µM] | IC50 (CCRF-CEM [7]) [µM] | Compound | AP (MOLT-4 [1]) [µM] | AP (CCRF-CEM [3]) [µM] | MG MID (Tumor Cell line) [µM] | AP (P388 [6]) [µM] | AP (L1210 [8]) [µM]
20 | 176 | 246 | 24.1 | 137 | O=C1CCCCC/C1=C\c1cccc(Br)c1 | 186 | 136 | – | 34.5 | 227
21 | 135 | 61.7 | > 50 | 41 | CN(C)c1ccc(/C=C2\Cc3ccccc3C2=O)cc1 | 267 | 155 | – | 42.9 | 127
22 | 53.6 | 60.3 | 11.1 | 20 | O=C1/C(=C/c2ccc(F)cc2)CCCc2ccccc21 | 66 | 47 | – | 11.2 | 85.2
23 | 17.1 | 51 | 10.5 | 8.9 | O=C1/C(=C/c2cccc(Br)c2)CCCc2ccccc21 | 66 | 47 | – | 11.2 | 85.2
24 | – | – | – | – | CN(C)c1ccc(/C=C2\CCCc3ccccc3C2=O)cc1 | 66 | 47 | 1.41 | 11.2 | 85.2
25 | 32.4 | 121 | 30.2 | 7.42 | O=C1/C(=C/c2ccccc2)CCc2ccccc21 | 158 | 115 | – | 20.9 | 135
26 | > 500 | 59.1 | 38.6 | 67.1 | Cc1ccc(/C=C2\Cc3ccccc3C2=O)cc1 | 267 | 155 | – | 42.9 | 127
27 | 80.3 | 50.4 | 24.9 | 41.3 | Cc1cccc(/C=C2\Cc3ccccc3C2=O)c1 | 267 | 155 | – | 42.9 | 127
28 | 11.9 | 61.2 | 31.1 | 8.01 | O=C1/C(=C/c2cccc(F)c2)CCc2ccccc21 | 158 | 115 | – | 20.9 | 135
29 | > 500 | > 500 | > 50 | > 500 | O=C1/C(=C/c2ccc([N+](=O)[O-])cc2)Cc2ccccc21 | 267 | 155 | – | 42.9 | 127
30 | > 500 | > 500 | > 50 | > 500 | O=C1/C(=C/c2ccc([N+](=O)[O-])cc2)CCc2ccccc21 | 158 | 115 | – | 20.9 | 135
31 | 49.4 | 68.4 | 16.8 | 42.8 | O=C1CCCCC/C1=C\c1ccc(Br)cc1 | 186 | 136 | – | 34.5 | 227
32 | 35.8 | 73.2 | 16.3 | 9.41 | Cc1cccc(/C=C2\CCc3ccccc3C2=O)c1 | 158 | 115 | – | 20.9 | 135
33 | 60 | 89 | > 50 | 42.2 | O=C1/C(=C/c2ccc(F)cc2)Cc2ccccc21 | 267 | 155 | – | 42.9 | 127
34 | 46.1 | 181 | 40 | 39.2 | O=C1/C(=C/c2cccc(F)c2)Cc2ccccc21 | 267 | 155 | – | 42.9 | 127
35 | 41.2 | 49.3 | 15.9 | 33.4 | O=C1/C(=C/c2ccc(F)cc2)CCc2ccccc21 | 158 | 115 | – | 20.9 | 135
36 | 226 | 45.8 | > 50 | 32.6 | COc1ccc(/C=C2\Cc3ccccc3C2=O)cc1 | 267 | 155 | – | 42.9 | 127
37 | > 500 | 202 | 20.4 | > 500 | O=C1/C(=C/c2ccc(Br)cc2)CCc2ccccc21 | 158 | 115 | – | 20.9 | 135
